Assay results taken from ChEMBL document CHEMBL5058577, “EUbOPEN Chemogenomics Library 2 (Multiplex)” (2022).

Tested on: Fibroblast
Experiment: Multiplex assay against human fibroblast
Assay type: toxicity, cell-based
Summary of the method: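 On a CQ1 microscope at 37°C and 5% CO2, live cells were imaged after compound addition. They had been stained at seeding with Hoechst33342, BioTracker Green Microtubule Cytoskeleton Dye, MitoTracker Red and Annexin V Alexa Fluor 680. CellPathfinder machine-learning gating assigned cells to Hoechst high-intensity objects or normal cells, normal cells to healthy, pyknosed or fragmented nuclei, and pyknosed cells to mitotic or apoptotic. Tubulin, mitochondrial-mass and membrane-permeability phenotypes are per cents of healthy-nucleus cells.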

[1] = 12 h, 1 µM, compound concentration 1 uM, replicate 1
[2] = 12 h, 1 µM, compound concentration 1 uM, replicate 2
[3] = 12 h, 10 µM, compound concentration 10 uM, replicate 1
[4] = 12 h, 10 µM, compound concentration 10 uM, replicate 2
[5] = 24 h, 1 µM, compound concentration 1 uM, replicate 1
[6] = 24 h, 1 µM, compound concentration 1 uM, replicate 2
[7] = 24 h, 10 µM, compound concentration 10 uM, replicate 1
[8] = 24 h, 10 µM, compound concentration 10 uM, replicate 2
[9] = 48 h, 1 µM, compound concentration 1 uM, replicate 1
[10] = 48 h, 1 µM, compound concentration 1 uM, replicate 2
[11] = 48 h, 10 µM, compound concentration 10 uM, replicate 1
[12] = 48 h, 10 µM, compound concentration 10 uM, replicate 2

O=C(CCCc1ccccc1)Nc1nc2ccccc2c(=O)s1
Population Apoptotic (%) [1]: 58%
Population Fragmented Nuclei (%) [1]: 9%
Population Healthy Nuclei (%) [1]: 66%
Population Hoechst High Intensity Objects (%) [1]: 2%
Population Membrane Permeable-Phenotype (%) [1]: 0%
Population Mitochondria Different-Phenotype (%) [1]: 4%
Population Mitotic Cells (%) [1]: 41%
Population Normal (%) [1]: 97%
Population Pyknosed Nuclei (%) [1]: 23%
Population Tubulin-Different-Phenotype (%) [1]: 34%
Total Cell Count [1]: 127
Population Apoptotic (%) [2]: 34%
Population Fragmented Nuclei (%) [2]: 19%
Population Healthy Nuclei (%) [2]: 49%
Population Hoechst High Intensity Objects (%) [2]: 3%
Population Membrane Permeable-Phenotype (%) [2]: 9%
Population Mitochondria Different-Phenotype (%) [2]: 7%
Population Mitotic Cells (%) [2]: 65%
Population Normal (%) [2]: 96%
Population Pyknosed Nuclei (%) [2]: 31%
Population Tubulin-Different-Phenotype (%) [2]: 35%
Total Cell Count [2]: 135
Population Apoptotic (%) [3]: 51%
Population Fragmented Nuclei (%) [3]: 21%
Population Healthy Nuclei (%) [3]: 58%
Population Hoechst High Intensity Objects (%) [3]: 2%
Population Membrane Permeable-Phenotype (%) [3]: 1%
Population Mitochondria Different-Phenotype (%) [3]: 4%
Population Mitotic Cells (%) [3]: 48%
Population Normal (%) [3]: 97%
Population Pyknosed Nuclei (%) [3]: 20%
Population Tubulin-Different-Phenotype (%) [3]: 28%
Total Cell Count [3]: 147
Population Apoptotic (%) [4]: 31%
Population Fragmented Nuclei (%) [4]: 26%
Population Healthy Nuclei (%) [4]: 38%
Population Hoechst High Intensity Objects (%) [4]: 12%
Population Membrane Permeable-Phenotype (%) [4]: 13%
Population Mitochondria Different-Phenotype (%) [4]: 17%
Population Mitotic Cells (%) [4]: 68%
Population Normal (%) [4]: 87%
Population Pyknosed Nuclei (%) [4]: 35%
Population Tubulin-Different-Phenotype (%) [4]: 48%
Total Cell Count [4]: 133
Population Apoptotic (%) [5]: 50%
Population Fragmented Nuclei (%) [5]: 13%
Population Healthy Nuclei (%) [5]: 68%
Population Hoechst High Intensity Objects (%) [5]: 2%
Population Membrane Permeable-Phenotype (%) [5]: 0%
Population Mitochondria Different-Phenotype (%) [5]: 5%
Population Mitotic Cells (%) [5]: 50%
Population Normal (%) [5]: 97%
Population Pyknosed Nuclei (%) [5]: 18%
Population Tubulin-Different-Phenotype (%) [5]: 20%
Total Cell Count [5]: 147
Population Apoptotic (%) [6]: 42%
Population Fragmented Nuclei (%) [6]: 21%
Population Healthy Nuclei (%) [6]: 51%
Population Hoechst High Intensity Objects (%) [6]: 5%
Population Membrane Permeable-Phenotype (%) [6]: 4%
Population Mitochondria Different-Phenotype (%) [6]: 4%
Population Mitotic Cells (%) [6]: 57%
Population Normal (%) [6]: 94%
Population Pyknosed Nuclei (%) [6]: 26%
Population Tubulin-Different-Phenotype (%) [6]: 35%
Total Cell Count [6]: 131
Population Apoptotic (%) [7]: 46%
Population Fragmented Nuclei (%) [7]: 19%
Population Healthy Nuclei (%) [7]: 60%
Population Hoechst High Intensity Objects (%) [7]: 5%
Population Membrane Permeable-Phenotype (%) [7]: 0%
Population Mitochondria Different-Phenotype (%) [7]: 3%
Population Mitotic Cells (%) [7]: 53%
Population Normal (%) [7]: 94%
Population Pyknosed Nuclei (%) [7]: 20%
Population Tubulin-Different-Phenotype (%) [7]: 15%
Total Cell Count [7]: 135
Population Apoptotic (%) [8]: 53%
Population Fragmented Nuclei (%) [8]: 34%
Population Healthy Nuclei (%) [8]: 39%
Population Membrane Permeable-Phenotype (%) [8]: 18%
Population Mitochondria Different-Phenotype (%) [8]: 14%
Population Mitotic Cells (%) [8]: 46%
Population Pyknosed Nuclei (%) [8]: 25%
Population Tubulin-Different-Phenotype (%) [8]: 62%
Total Cell Count [8]: 134
Population Apoptotic (%) [9]: 59%
Population Fragmented Nuclei (%) [9]: 13%
Population Healthy Nuclei (%) [9]: 66%
Population Hoechst High Intensity Objects (%) [9]: 5%
Population Membrane Permeable-Phenotype (%) [9]: 1%
Population Mitochondria Different-Phenotype (%) [9]: 1%
Population Mitotic Cells (%) [9]: 40%
Population Normal (%) [9]: 94%
Population Pyknosed Nuclei (%) [9]: 19%
Population Tubulin-Different-Phenotype (%) [9]: 32%
Total Cell Count [9]: 146
Population Apoptotic (%) [10]: 42%
Population Fragmented Nuclei (%) [10]: 26%
Population Healthy Nuclei (%) [10]: 58%
Population Hoechst High Intensity Objects (%) [10]: 2%
Population Membrane Permeable-Phenotype (%) [10]: 4%
Population Mitochondria Different-Phenotype (%) [10]: 6%
Population Mitotic Cells (%) [10]: 57%
Population Normal (%) [10]: 97%
Population Pyknosed Nuclei (%) [10]: 15%
Population Tubulin-Different-Phenotype (%) [10]: 50%
Total Cell Count [10]: 127
Population Apoptotic (%) [11]: 58%
Population Fragmented Nuclei (%) [11]: 19%
Population Healthy Nuclei (%) [11]: 58%
Population Hoechst High Intensity Objects (%) [11]: 2%
Population Membrane Permeable-Phenotype (%) [11]: 1%
Population Mitochondria Different-Phenotype (%) [11]: 2%
Population Mitotic Cells (%) [11]: 41%
Population Normal (%) [11]: 97%
Population Pyknosed Nuclei (%) [11]: 22%
Population Tubulin-Different-Phenotype (%) [11]: 26%
Total Cell Count [11]: 143
Population Apoptotic (%) [12]: 77%
Population Fragmented Nuclei (%) [12]: 40%
Population Healthy Nuclei (%) [12]: 43%
Population Hoechst High Intensity Objects (%) [12]: 5%
Population Membrane Permeable-Phenotype (%) [12]: 10%
Population Mitochondria Different-Phenotype (%) [12]: 14%
Population Mitotic Cells (%) [12]: 22%
Population Normal (%) [12]: 94%
Population Pyknosed Nuclei (%) [12]: 16%
Population Tubulin-Different-Phenotype (%) [12]: 73%
Total Cell Count [12]: 119
